Bioassay records as filed in PubChem.
The list is not random: actives were taken first. Their share in the collection is about 3.8%.
CSC inhib: blocks cancer stem cells. inhibition, % at 7.5 µM. 300,000 tested, 1.1% active. cancer stem cell-like cells viability, luminescence; in the data active means inhibition above about 75%; tested in HMLE shEcad cells
TMEM16A act: mouse TMEM16A channel activation, primary screen; Q8BHY3; HEK293 TMEM16A/YFP-H148Q/I152L, iodide quench fluorescence; active compounds read low; B-score at 10 µM; 340,000 tested, 0.3% active; AID 623877;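 active means fluorescence-ratio B-score plate-corrected deviation score at least 3 library SD below zero, with starting fluorescence score within 5 deviations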;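 further: channel opened by trigger with iodide after compound preincubation; score built on the fluorescence ratio of max minus min over baseline; more negative score means more quench and so TMEM16A activation or potentiation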
MC4R antagonist: blocks human MC4R cAMP signaling | P32245 | AID 540295 | MC4R-expressing cells, MTII-stimulated cAMP, LANCE TR-FRET | 360,000 tested, 0.48% active | inhibition, % at 6.5 µM;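 active means inhibition above its plate's cutoff, the mean of tested wells on that plate plus 3 SD, cut at about 29% in these data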;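 further: 0% = Melanotan II alone and 100% = Melanotan II plus saturating MCL0020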
Target sequence (P32245 whole entry, looked up): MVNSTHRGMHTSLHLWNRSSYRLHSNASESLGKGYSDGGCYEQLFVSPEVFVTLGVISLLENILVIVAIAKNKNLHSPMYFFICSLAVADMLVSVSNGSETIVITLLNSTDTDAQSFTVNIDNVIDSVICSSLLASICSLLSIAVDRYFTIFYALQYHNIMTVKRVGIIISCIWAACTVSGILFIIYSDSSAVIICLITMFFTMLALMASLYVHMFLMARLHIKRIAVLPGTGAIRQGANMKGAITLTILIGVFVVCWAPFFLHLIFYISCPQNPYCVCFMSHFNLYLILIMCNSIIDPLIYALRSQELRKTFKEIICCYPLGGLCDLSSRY
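system = U2OS cells with stable human MC4R expression | also added = Melanotan II challenge after compound preincubation | dosing = one concentration, 6.5 µM nominal | incubation = compound 30 min, challenge 1 h, detection 1 h | measured by = TR-FRET with Eu-cAMP and labeled anti-cAMP, 671 nm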
MC4R barr agon: agonists of human melanocortin 4 receptor (MC4R) beta-arrestin. 360,000 tested, 0.98% active. activation, % at 8.9 µM. AID 540308. U2OS MC4R beta-arrestin complementation, luminescence; percent of melanotan II response, DMSO zero;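 active means activation above a per-plate cutoff, the mean activation of sample wells on that plate plus 3 SD, cut at about 8% in these data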
Beta cell apopt: blocks beta cell apoptosis; INS-1E cytokine-induced death, ATP luminescence, 48 h; percent of positive-control rescue, neutral wells zero; protection from apoptosis, % (test concentration not listed); 300,000 tested, 0.8% active; AID 435005;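 active means Every replicate reaches about 75%, or at least half do and their mean reaches it too, limit read from the data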;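 further: 0% = cytokine-treated negative control wells and 100% = positive control rescue; higher means more ATP so stronger rescue from cytokine killing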
ANO1 block: inhibitors of mouse TMEM16A calcium-activated chloride channel; Q8BHY3; HEK293 TMEM16A/YFP iodide influx fluorescence, ionomycin; normalized B-score (activity score, 25-100; higher = stronger inhibition) at 10 µM; 310,000 tested, 1.2% active;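 active means ratio plate-corrected score three or more library SD toward inhibition, starting fluorescence score within five deviations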;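 further: score derived from kinetic fluorescence span divided by baseline fluorescence per well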
Starred values were filed as active, the others as inactive; i = inactive; ? = inconclusive; . = no result given.

SMILES | CSC inhib | TMEM16A act | MC4R antagonist | MC4R barr agon | Beta cell apopt | ANO1 block
COc1ccc(CNC(=S)Nc2ccc3nc(N4CCN(C)CC4)cc(C)c3c2)cc1 | 42.6 | i | 14.9 | 0.3 | -0.9 | i
CCOC(=O)C1(CCc2ccccc2)CCN(Cc2ccc(OC)cc2)CC1 | 34.2 | i | 4.6 | -2.7 | 6.7 | 25*
CCOC(=O)C1(CCc2ccccc2)CCN(Cc2ccc(O)cc2)CC1 | 35.5 | i | 1.1 | -3.9 | 13.4 | i
Cc1cc([N+](=O)[O-])ccc1NC(=O)c1csc(C)c1C | -1.2 | i | -11.4 | 0.8 | -1.5 | i
Cc1c(NC(=O)CN2C(=O)NC(C)(c3ccccc3)C2=O)c(=O)n(-c2ccccc2)n1C (stereo unspecified) | 4.2 | i | 29.4* | 0.0 | -4.1 | i
COc1ccccc1CCNC(=O)c1nccnc1C(=O)O | -10.3 | i | 4.2 | -0.7 | -5.6 | i
Cc1ccc(C(=O)CCS(=O)(=O)c2ccc(Br)cc2)cc1 | 13.4 | i | 10.1 | -0.2 | -17.3 | i
CCN1C(=O)[C@H]2[C@@H](c3ccc(-c4cc(C(C)=O)cs4)cc3)N3CCCC[C@@]3(C(=O)OC)[C@H]2C1=O | 4.2 | i | 0.2 | 1.0 | 8.0 | i
CC/C(=N/Nc1ccc(Cl)cc1)c1cnnc(SC)n1 | 5.6 | i | -10.8 | 0.7 | -4.6 | i
COc1cccc(C2CC(c3ccc(Cl)cc3Cl)Nc3nc(N)nn32)c1 (stereo unspecified) | -7.1 | i | 11.4 | 9.2* | . | i
C[C@H]1CN=C(N(C)C)N1CC1CCC(C(C)(C)C)CC1 (stereo partly specified) | 39.8 | i | -0.3 | 2.1 | 6.5 | i
Cc1ccc(NC(=O)Nc2cccc([N+](=O)[O-])c2)cc1F | 20.8 | i | -5.0 | -0.4 | 93.0* | i
Cc1cccc(CN2C(=O)c3ccccc3S(=O)(=O)c3ccc(C(=O)NCCCN4CCCC4)cc32)c1 | . | i | -0.4 | -1.0 | . | i
COc1ccccc1-c1cc(C(F)(F)F)nc(S(C)(=O)=O)n1 | 85.4* | i | -2.0 | -2.9 | 2.1 | i
Oc1ccccc1/C=N/Nc1nccnc1Cl | 88.2* | i | 4.4 | -0.6 | 94.4* | i
Cc1ccc(S(=O)(=O)N2[C@@H](c3cccc(Cl)c3)C(C(=O)O)=CC[C@H]2c2cccc(C)c2)cc1 | 2.5 | i | 3.5 | 0.4 | -2.2 | 25*
CSCCC(NC(=O)c1ccc([N+](=O)[O-])cc1Cl)C(=O)OCC(=O)N1CCN(C(C)=O)CC1 (stereo unspecified) | -14.2 | i | 10.9 | -2.2 | . | i
CC(Cc1ccccc1)NC(=O)CCNNC(=O)c1ccncc1 (stereo unspecified) | . | . | 1.7 | -1.4 | . | .
O=C(CN1C(=O)NC2(CCCC2)C1=O)NCCc1ccccc1 | -12.2 | i | 1.4 | 0.3 | -3.4 | .
Cc1cc(/C=C2\SC(=S)N(C)C2=O)c(C)n1-c1ccccc1O | 97.9* | i | -0.5 | -0.3 | 11.5 | i
CCOC(=O)N1CCN(C(=O)COc2cc(=O)n(C)c3ccccc23)CC1 | -3.1 | i | -0.8 | -2.3 | 1.8 | 25*
C(=N\Nc1nc(Nc2ccccc2)nc(N2CCOCC2)n1)/c1c[nH]c2ccccc12 | 31.9 | . | . | . | . | 25*
COc1ccc(C(C(=O)NC2CCCCC2)N(C(=O)CCl)c2ccc(C)cc2)cc1 (stereo unspecified) | 49.2 | i | 6.4 | 18.4* | 4.6 | i
CCn1c(=O)c2sccc2n2c(CCCC(=O)NCc3cccnc3)nnc12 | -10.2 | i | 19.1 | -1.1 | -4.8 | i
COc1cc(NC2CCCCC2O)c2nc(-c3ccc(Cl)cc3)ccc2c1 (stereo unspecified) | ? | i | 6.6 | -0.1 | 80.4* | i
SMILES | CSC inhib | TMEM16A act | MC4R antagonist | MC4R barr agon | Beta cell apopt | ANO1 block
CC1(C)Cc2c(cnn2-c2ccccc2)C(NC(=O)CCCn2cncn2)C1 (stereo unspecified) | 2.6 | i | 1.4 | -1.4 | 2.1 | i
COc1ccc(C)cc1Nc1n[n+](-c2ccccc2)c(-c2ccc(N(C)C)cc2)s1 | -1.7 | i | -4.1 | -0.8 | 98.7* | i
O=C(NC1CC1)C(=O)c1c(-c2ccccc2)[nH]c2ccccc12 | -21.4 | -7.55* | -2.8 | 0.2 | 2.3 | i
Cc1ccc(CN(CC(O)COc2cccc3[nH]cc(C)c23)C(C)(C)C)cc1 (stereo unspecified) | 75.9* | i | 1.8 | 3.8 | -2.0 | i
C/C(=N\Nc1ncc(Cl)cc1Cl)c1ccc(C#N)cc1 | 6.1 | i | -4.7 | 4.8 | 5.3 | i
COc1ccccc1C1CC(c2cccc(NS(C)(=O)=O)c2)=NN1S(=O)(=O)c1ccccc1 (stereo unspecified) | 13.3 | -5* | 9.3 | -1.1 | -3.6 | i
CN1/C(=C/C(=O)c2nc(S(C)(=O)=O)ncc2Cl)C(C)(C)c2ccccc21 | 111.1* | i | -43.0 | -4.1 | 60.8 | i
OC(COc1ccc(CNCCc2ccccc2F)cc1)CN1CCCCC1 (stereo unspecified) | 102.6* | i | -2.3 | -0.7 | 3.4 | i
COc1ccc(CCNc2nc(-c3ccccn3)cs2)cc1OC | -5.8 | -6.19* | 10.2 | -1.5 | 4.8 | i
COc1cccc(NC(=O)C2(C)CCN2C(=O)CCc2ccc(Cl)cc2Cl)c1 (stereo unspecified) | . | . | 14.3 | 0.0 | . | .
COc1ccc(CCN(C)c2ncnc3sccc23)cc1OC | -10.7 | i | 15.2 | 0.6 | -5.0 | i
Cc1cc2oc(=O)cc(Cn3ncc(Cl)c(Cl)c3=O)c2cc1Cl | 79.9* | i | 1.1 | -3.1 | 110.0* | i
COc1ccc(S(=O)(=O)N(C)C[C@@H]2Oc3c(NS(C)(=O)=O)cccc3C(=O)N([C@@H](C)CO)C[C@H]2C)cc1 | . | i | 5.2 | 0.5 | -4.9 | .
O=C1NC(c2cccc(OCc3ccccc3)c2)Nc2ccccc21 (stereo unspecified) | . | i | -6.5 | -1.4 | . | .
O=[N+]([O-])c1ccc(-c2cnc(SCc3ccccc3Cl)[nH]2)cc1 | 56.7 | i | 12.6 | -2.8 | 11.1 | 100*
COc1ccc(NC(=O)c2cc(-c3ccc4c(c3)OCO4)on2)cc1OC | 10.6 | i | -3.0 | 6.6 | 3.7 | i
Cc1ccc(CNC(=O)Cn2c(=O)n(CC(=O)N3CCCCC3)c(=O)c3sccc32)cc1 | -14.9 | i | -0.2 | -1.9 | -2.9 | i
COc1ccccc1C(=O)NCCC(=O)Nc1ccc(S(=O)(=O)N2CCC(C)CC2)cc1 | -0.6 | i | 7.2 | 0.6 | -5.1 | .
O=C(Nc1ccccc1)Nc1cc(Cl)cc(Cl)c1 | 80.9* | i | 8.0 | 1.2 | 69.8 | i
O=C(NC1(Cc2ccccc2)CCN(CCCc2ccccc2)C1=O)c1ccccc1 (stereo unspecified) | -10.3 | i | -2.5 | 0.7 | 111.3* | .
CCCN(CC(=O)Nc1ccccc1C)C(=O)c1ccc(N2CCCC2=O)cc1 | -9.1 | i | 1.9 | -0.3 | -0.4 | .
